Laboratory results: ChEMBL document CHEMBL4513216, “Probing the Open Global Health Chemical Diversity Library for Multistage-Active Starting Points for Next-Generation Antimalarials” (ACS Infect Dis, 2020)

Assay: Toxicity liver stage against HepG2, at 10uM
Type: cell-based
Parameters: test concentration 10 uM, cell line HepG2-A16-CD81EGFP
Conditions: human, HepG2-A16-CD81EGFP cells; read-out: INHIBITION
Outline: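 Uninfected HepG2-A16-CD81EGFP cells, 3 × 10^3 per well, 1536-well, plated on prespotted compound at 10 μM final, parasite-free screening media added to match infected plates; puromycin 10 μM positive, DMSO 0.5% negative; run in parallel with 48 h PbLuc assay at 37 °C, 5% CO2; viability by CellTiter-Glo luminescence, normalized to controls.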

Row | SMILES | cytotoxicity at 10 µM [%]
1 | CCc1ccc(C2CC(=O)Nc3c2c(=O)n(C)c2ncnn32)cc1 (stereo not drawn) | 8.16
2 | O=C(CCC(=O)Nc1nnc(C(F)(F)F)s1)NCC1CCCO1 (stereo not drawn) | 4.65
3 | CC(=O)N1N=C(c2ccncc2)OC1C(=O)N(C)CCc1ccccc1 (stereo not drawn) | 12.9
4 | CCOC(=O)C1CC2(CCCC2)N2CCC(=O)N12 (stereo not drawn) | 1.53
5 | O=C(C1CC1)N(Cc1ccc2cc[nH]c2c1)C1CC1 | -2.98
6 | Cc1nnc(SCC(=O)c2cc3c(cc2Cl)NC(=O)C3)o1 | -5.28
7 | Cc1cc(C)n(-c2cccc(C(=O)Nc3n[nH]c(C4CCCO4)n3)c2)n1 (stereo not drawn) | -4.44
8 | COc1ccccc1C(O)Cn1cc(C(=O)NCc2ccco2)nn1 (stereo not drawn) | -6.03
9 | COCc1ncn2c1CN(S(=O)(=O)c1cccs1)CCC2 | 6.82
10 | O=C1CC(c2cccc(O)c2)c2sc(C(=O)O)c(-c3ccccc3)c2N1 (stereo not drawn) | 6.33
11 | COc1cccc(NC(=O)C(C)Cn2cc(Cl)cn2)c1 (stereo not drawn) | -1.47
12 | Cn1ncc(C(=O)N2CCOCC2)c1Cl | 8.93
13 | Cc1c(S(=O)(=O)N2CCCC2c2nnc(-c3ccsc3)o2)cnn1C (stereo not drawn) | 3.04
14 | CN(C)C(=O)c1c[nH]nc1C1CCN(S(=O)(=O)c2cccc(Cl)c2)CC1 | 1.22
15 | Cc1cnc(-c2nc(NC3CC3)ncc2-c2onc(C)c2C)cn1 | -27.9
16 | Cn1nccc1C(=O)N1CCOC(Cc2ccc(Cl)cc2)C1 (stereo not drawn) | -26
17 | CCOCC(=O)N1C[C@@H]2CC[C@H](Oc3ccccc3)[C@@H]2C1 | -16.1
18 | Cc1nc(Nc2cnccn2)cc(C2CCCN(C(C)C)C2)n1 (stereo not drawn) | -9.03
19 | CS(=O)(=O)NC(=O)c1ccn(-c2ccccc2Cl)n1 | -4.27
20 | CC(C)C(C)(CNC(=O)OC(C)(C)C)NC(=O)c1cnccn1 (stereo not drawn) | -6.62
21 | CCOc1ccc(NC(=O)Cc2cc(C)[nH]n2)cc1CO | 0.335

Row | SMILES | cytotoxicity at 10 µM [%]
22 | CC(C)c1cnc(CN2CCCS2(=O)=O)o1 | 10.6
23 | C[S+]([O-])CCNC(=O)N1CCN(c2cc(F)ccc2F)CC1 (stereo not drawn) | -13.4
24 | CC1COCCN1C(=O)Cc1cc(Cl)c2c(c1)OCCCO2 (stereo not drawn) | -1.43
25 | CCc1[nH]nc(NC(=O)c2cc[nH]n2)c1C | -3.98
26 | O=C(NCCNc1cnccn1)N1CCc2ccccc2C1 | -2.73
27 | O=c1[nH]nc(SCC2CCCCO2)n1C1CC1 (stereo not drawn) | 2.14
28 | CS(=O)(=O)N1CCC(Oc2ccc(C#N)cc2)CC1 | -8.97
29 | CCOc1cccc(COC(=O)c2scnc2C)n1 | -0.966
30 | N#Cc1nccnc1N1CCC(Cc2ccccc2)C1 (stereo not drawn) | -8.68
31 | COC(=O)CN(C(=O)c1ccc(-n2ccnc2)cc1)C1CCCC1 | -7.28
32 | O=C(C1COc2ccccc2C1)N(CCO)Cc1ccccc1 (stereo not drawn) | 4.58
33 | Cc1cc(C(=O)NCC2(C(N)=O)CCOCC2)nn1C(C)(C)C | -16.6
34 | Cc1ccc(-c2nnc(C(C)N3CCn4c(C)nnc4C3)o2)cc1 (stereo not drawn) | -7.33
35 | COc1cc(CSc2nnc(N)n2C2CC2)ccc1SC | -6.09
36 | CCC(=O)N1CCCN(C(=O)c2cc(C)cc(Br)c2O)CC1 | 7.12
37 | CC(C#N)CN(C)C(=O)c1cn(-c2ccc(Br)cc2)cn1 (stereo not drawn) | 13.6
38 | CCn1nc(C)c(S(=O)(=O)N(C)c2ccc(Cl)cn2)c1C | -2.13
39 | CC(=O)N(Cc1ncc(C)o1)C1CCN(Cc2cccc(C#N)c2)C1 (stereo not drawn) | 1.63
40 | O=c1oc(-c2cccs2)nn1CC(O)c1ccccc1 (stereo not drawn) | 21.3
41 | CCc1cccc(NC(=O)CCN2CC=C(c3cnn(C)c3)CC2)c1 | 1.2
42 | Cc1cnc(NC(C)Cc2cnccn2)nc1N(C)C (stereo not drawn) | 0.342

Row | SMILES | cytotoxicity at 10 µM [%]
43 | CNc1ncccc1C(=O)N1CCC2(CCN(C)C2)CC1 | 0.521
44 | CNC(=O)c1nc(CN2CCOC(C(F)(F)F)C2)no1 (stereo not drawn) | -2.08
45 | CC(NC(=O)c1cc(=O)n(C)c(=O)n1C)c1ccccc1-n1cccn1 (stereo not drawn) | -9.47
46 | CSCCCN1C[C@H](NC(=O)c2ccc(CO)cc2)[C@@H](C2CC2)C1 | -11.1
47 | CS(=O)(=O)N1CCc2[nH]nc(Cc3cccs3)c2C1 | 1.44
48 | O=C(NC1CC1)C1CN(Cc2ccc3c(c2)OCCO3)CCN1 (stereo not drawn) | -3.22
49 | O=C(c1cc(=O)n(-c2ccccc2)[nH]1)N1CCOCC(O)C1 (stereo not drawn) | -0.205
50 | CN(CCCc1nccn1C)C(=O)C1CCN(C(=O)C2CC2)CC1 | -4.49
51 | CCC(C(=O)NCC1=CCCN(C)C1)c1ccccc1 (stereo not drawn) | -2.65
52 | CCOCCCNCc1cc(O)c2cc(C)ccc2n1 | -11.1
53 | Cc1cc(N(C)Cc2ccsc2)n2nc(C)c(C)c2n1 | 1.7
54 | CCc1ccccc1OC1CN(CC2CCOC2)C1 (stereo not drawn) | -25.2
55 | O=C(c1scc2c1OCCO2)N1CCOC(Cc2ccc(F)cc2)C1 (stereo not drawn) | 1.73
56 | C=C(C)CNC(=O)C1CCCN(C2CCN(C(C)C)CC2)C1 (stereo not drawn) | -0.454
57 | CCC(C(=O)NC)N(c1cccc(C)c1)S(C)(=O)=O (stereo not drawn) | -11.8
58 | O=C1CN(c2ccc(CNC(=O)NCC3CCOC3)cc2)CCN1 (stereo not drawn) | -1.96
59 | CC(C)C(Sc1nccn1C1CC1)C(=O)NCc1cccnc1 (stereo not drawn) | -5.83
60 | CC(C)Cc1cc(NC(=O)c2ccccc2F)n(C)n1 | -6.48
61 | c1ccc(Cc2noc(CN3CCc4c(ncn4C4CC4)C3)n2)cc1 | 2.1
62 | N#Cc1cccc(OCCN2CCOC(Cn3cccn3)C2)c1 (stereo not drawn) | -1.3
63 | Cc1ccc(-c2nc(CNC3CCc4ncnn4C3)no2)cc1 (stereo not drawn) | -1.43

Row | SMILES | cytotoxicity at 10 µM [%]
64 | O=C(CCNc1ncccn1)N1CCC(Nc2cccnn2)CC1 | -12.9
65 | Cc1cnn(-c2ccc(C(=O)N3CCCC(n4ccnc4C)C3)cc2)c1 (stereo not drawn) | -9.99
66 | CCOCCN1CCN(C(C)c2nc(C3CC3)no2)CC1 (stereo not drawn) | -4.51
67 | O=C(c1ccc2c(c1)COC2)N1CCCC(n2cncn2)C1 (stereo not drawn) | -20.6
68 | Cc1csc(NC(=O)CN2CCCC(Cn3nc(C)nc3C)C2)n1 (stereo not drawn) | -3.95
69 | Cc1ccc(C(=O)Nc2cn[nH]c2)cc1F | -14.7
70 | CN(C)c1ccc(C(=O)N2CCCC(n3cncn3)C2)nn1 (stereo not drawn) | 0.47
71 | COc1cc(Cl)ccc1CNC(=O)N1CCC(n2cncn2)CC1 | -0.861
72 | Cc1cc(C)n(CC2CN(CC(=O)NC3CCCC3)CCO2)n1 (stereo not drawn) | -4.41
73 | O=C(c1cnc(-c2cccs2)s1)N1CCCC(n2cccn2)C1 (stereo not drawn) | -10.8
74 | O=S(=O)(NCCN1CCCCC1Cn1cncn1)c1ccccc1 (stereo not drawn) | -9.12
75 | c1csc(CN2CC3(CCN(Cc4ccsc4)C3)C2)n1 | -2.65
76 | COc1ccc(CN2CCO[C@H]3[C@H](OCCN4CCCC4)CC[C@@H]32)cc1 | 0.471
77 | CNC(=O)[C@H]1C[C@@H]2CN(S(=O)(=O)c3ccc(C)c(F)c3)C[C@@H]2N1C | -3.03
78 | Cc1n[nH]cc1CNC(C)c1cccc(N2CCCC2=O)c1 (stereo not drawn) | 6.05
79 | Cc1ccc(CN2CC(C(=O)NC(C)C)C3(CCOCC3)C2)s1 (stereo not drawn) | 1.12
80 | O=C(c1cccs1)N1CCOCC2(C1)CN(c1cccnc1)C(=O)CO2 (stereo not drawn) | 3.36
81 | COc1ccccc1CN1C[C@@H]2CN(C(C)=O)CCO[C@@H]2C1 | -102
82 | Cc1noc(C)c1CN1CCO[C@H]2CN(Cc3nccn3C)C[C@H]21 | 2.64
83 | Cc1ncccc1NC(=O)[C@@H]1CC[C@@H]2[C@@H](CCN2Cc2cnn(C)c2)O1 | -0.335
